Published values gathered from unrelated publications.
Each line is one published result; the experiments were not run side by side.
Cell line: MV4-11
Effect on: cell growth or viability

SMILES	test	conditions	endpoint	result
CN(C)CCNC(=O)c1ccc(-c2nc3ccc4[nH]ncc4c3c3c2COCC3)cc1	resazurin	72 h	GI50	291 nM
c1cc(N2CCCC2)ccc1-c1cc2ncc(OCC3CCNCC3)nc2cc1-c1ccc(N2CCCC2)cc1	XTT	7 days	EC50	1900 nM
O=C(NO)c1ccc(Cn2cnc3c(Nc4ccc(Cl)cc4)ncnc32)cc1	MTT	72 h	IC50	60 nM
CONC(=O)c1cccc2c1cc(C)n2-c1nc2c(c(NCc3ccccc3)n1)CCCN2		72 h	IC50	400 nM
c1ccc(COc2ccc(Nc3ccc4ncc(OCC5CCNCC5)nc4c3)cc2)cc1	XTT	7 days	EC50	840 nM
COc1ccc(Nc2ncnc3c2ncn3Cc2ccc(C(=O)Nc3ccccc3N)cc2)cc1	MTT	72 h	IC50	720 nM
CN(C)CCN(C)C(=O)c1ccc(-c2nc3ccc4[nH]ncc4c3c3c2CC(C)(C)CC3)cc1	resazurin	72 h	GI50	1900 nM
c1cc(-c2cc3ncc(OCC4CCNCC4)nc3cc2-c2cccc(N3CCCCC3)c2)cc(N2CCCCC2)c1	XTT	7 days	EC50	1400 nM
Nc1ccccc1NC(=O)c1ccc(Cn2cnc3c(Nc4ccc(Br)cc4F)ncnc32)cc1	MTT	72 h	IC50	280 nM
Cc1n[nH]c2ccc3nc(-c4ccc(C(=O)NCCN(C)C)cn4)c4c(c3c12)CCCCC4	resazurin	72 h	GI50	132 nM
Cc1cc2c(C(=O)O)cccc2n1-c1nc2c(c(NCc3ccccc3)n1)CCCN2		72 h	IC50	800 nM
O=C(NCC1CC1)c1ccc(-c2nc3ccc4[nH]ncc4c3c3c2CCCC3)cc1	resazurin	72 h	GI50	> 10000 nM
O=C(NO)c1ccc(Cn2cnc3c(Nc4cccc([N+](=O)[O-])c4)ncnc32)cc1	MTT	72 h	IC50	280 nM
NCCNC(=O)c1ccc(-c2nc3ccc4[nH]ncc4c3c3c2CCCC3)cc1	resazurin	72 h	GI50	480 nM
c1ccc(Oc2ccc(Nc3ccc4ncc(OCC5CCNCC5)nc4c3)cc2)cc1	XTT	7 days	EC50	880 nM
